We go through 20 compounds from ChEMBL document CHEMBL4732065 (Eur J Med Chem, 2021).

In series [1] the target is T1, Cytochrome P450 1B1 (Homo sapiens, UniProt Q16678).
T1 sequence (Q16678 whole entry): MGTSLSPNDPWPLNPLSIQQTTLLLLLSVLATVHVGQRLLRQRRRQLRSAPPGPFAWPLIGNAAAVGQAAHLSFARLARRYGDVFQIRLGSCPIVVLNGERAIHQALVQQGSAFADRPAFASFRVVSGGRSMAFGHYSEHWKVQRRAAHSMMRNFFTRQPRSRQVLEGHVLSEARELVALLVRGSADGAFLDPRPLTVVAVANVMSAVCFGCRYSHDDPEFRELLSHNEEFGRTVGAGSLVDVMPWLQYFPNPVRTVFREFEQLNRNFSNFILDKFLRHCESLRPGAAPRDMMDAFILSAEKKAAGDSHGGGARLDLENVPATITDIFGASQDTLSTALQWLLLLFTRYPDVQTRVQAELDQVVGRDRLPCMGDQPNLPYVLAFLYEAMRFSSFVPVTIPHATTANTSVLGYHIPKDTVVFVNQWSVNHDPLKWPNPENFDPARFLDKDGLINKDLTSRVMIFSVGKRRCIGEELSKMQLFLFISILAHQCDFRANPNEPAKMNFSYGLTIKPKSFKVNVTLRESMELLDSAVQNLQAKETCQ
The series can be described thus: Inhibition of recombinant human CYP1B1 using 7-ethoxyresorufin as substrate after 35 mins in presence of NADP+ by EROD assay. The procedure, abridged:
(§1)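 Recombinant human CYP1 Supersomes co-expressing P450 reductase; 20 fmol CYP1B1, 10 fmol CYP1A1 or 60 fmol CYP1A2 per well. Incubated at 37 °C (1B1 35 min, 1A1 15 min, 1A2 50 min).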

A further series has as its target T2, Cytochrome P450 1A1 (Homo sapiens, UniProt P04798).
T2 sequence (P04798 whole entry): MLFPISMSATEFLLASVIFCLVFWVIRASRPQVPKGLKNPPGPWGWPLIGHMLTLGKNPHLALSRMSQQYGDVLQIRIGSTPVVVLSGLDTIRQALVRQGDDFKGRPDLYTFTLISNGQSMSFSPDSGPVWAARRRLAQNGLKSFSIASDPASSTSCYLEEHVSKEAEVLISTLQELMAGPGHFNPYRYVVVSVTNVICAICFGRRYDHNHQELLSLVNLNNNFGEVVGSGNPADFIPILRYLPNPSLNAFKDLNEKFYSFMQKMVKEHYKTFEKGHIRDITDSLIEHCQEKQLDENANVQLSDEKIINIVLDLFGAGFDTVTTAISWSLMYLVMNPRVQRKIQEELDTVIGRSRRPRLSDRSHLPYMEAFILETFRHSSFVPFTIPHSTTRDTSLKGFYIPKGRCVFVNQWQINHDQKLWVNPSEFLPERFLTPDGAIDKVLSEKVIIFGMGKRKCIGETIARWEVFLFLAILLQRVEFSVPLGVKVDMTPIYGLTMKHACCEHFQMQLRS
The series can be described thus: Inhibition of recombinant human CYP1A1 using 7-ethoxyresorufin as substrate after 15 mins in presence of NADP+ by EROD assay. The series is classed as ADME. The procedure, abridged:
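Recombinant human CYP1 Supersomes co-expressing P450 reductase; 20 fmol CYP1B1, 10 fmol CYP1A1 or 60 fmol CYP1A2 per well. Incubated at 37 °C (1B1 35 min, 1A1 15 min, 1A2 50 min). Stopped with cold methanol; fluorescence read at 544/590 nm; triplicates.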

In a further series the target is T3, Cytochrome P450 1A2 (Homo sapiens, UniProt P05177).
T3 sequence (P05177 whole entry): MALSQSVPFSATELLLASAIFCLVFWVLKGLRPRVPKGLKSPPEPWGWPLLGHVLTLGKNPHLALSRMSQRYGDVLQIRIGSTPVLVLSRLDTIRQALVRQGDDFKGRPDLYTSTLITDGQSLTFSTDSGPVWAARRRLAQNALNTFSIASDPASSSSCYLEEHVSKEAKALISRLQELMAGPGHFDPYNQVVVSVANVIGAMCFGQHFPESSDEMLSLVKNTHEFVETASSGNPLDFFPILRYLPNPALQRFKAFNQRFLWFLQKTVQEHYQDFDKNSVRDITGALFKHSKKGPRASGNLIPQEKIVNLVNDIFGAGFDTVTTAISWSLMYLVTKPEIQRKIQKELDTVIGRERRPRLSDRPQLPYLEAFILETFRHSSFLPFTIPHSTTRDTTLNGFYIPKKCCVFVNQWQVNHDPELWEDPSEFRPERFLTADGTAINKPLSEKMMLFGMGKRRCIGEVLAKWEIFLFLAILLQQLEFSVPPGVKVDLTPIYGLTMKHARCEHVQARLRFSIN
The series can be described thus: Inhibition of recombinant human CYP1A2 using 7-ethoxyresorufin as substrate after 50 mins in presence of NADP+ by EROD assay. In kind it is ADME. A digest of the protocol:
as §1

The species named for series [2] is Homo sapiens. The series can be described thus: Selectivity index, ratio of IC50 for recombinant human CYP1A1 to IC50 for recombinant human CYP1B1.
The species named for series [3] is Homo sapiens. The series can be described thus: Selectivity index, ratio of IC50 for recombinant human CYP1A2 to IC50 for recombinant human CYP1B1.
The target in series [4] is T1, Cytochrome P450 1B1. The series can be described thus: Potency index, ratio of IC50 of ANF to IC50 of compound for inhibition of human recombinant CYP1B1. Conditions: read-out: Ratio IC50.
The nature of series [5]: Water solubility of compound by HPLC analysis. In kind it is physicochemical. The procedure, abridged: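 Compound stocks at 5 mg/mL in DCM/MeOH were diluted in MeOH to 125–2000 µg/mL (500–5000 µg/mL for the salt form) and run on C18 HPLC with detection at 360 nm for calibration. A 10 µL injection of supersaturated aqueous solution, diluted if needed, was then analysed. Solubility was calculated from the linear regression.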

Values after ≈ are worked out from the molar mass of the structure shown.

For `COc1ccc(OC)c2c1c(OC)cc1c(=O)cc(-c3cncc(Br)c3)oc12`, the IC50 was 1.1 nM on Cytochrome P450 1B1 [1], 8 nM at Cytochrome P450 1A1 and 742 nM on Cytochrome P450 1A2. Besides, the Ratio IC50 came to 7.3 in the series filed under Homo sapiens [2] and 674 in the series listed under Homo sapiens [3]. In addition, at Cytochrome P450 1B1 [4], the selectivity ratio was found to be 5.

Consider `COc1ccc(OC)c2c1c(OC)cc1c(=O)cc(-c3ccncc3N)oc12`, for which the values for the IC50 at Cytochrome P450 1B1 [1], on Cytochrome P450 1A1 and on Cytochrome P450 1A2 were 24.8 nM, 31.6 nM and greater than 1000 nM, respectively. The Ratio IC50 in the series filed under Homo sapiens [2] was 1.3; in the series listed under Homo sapiens [3], greater than 40.3.

In the case of `COc1ccc(OC)c2c1c(OC)cc1c(=O)cc(-c3cc(Cl)ccn3)oc12`, the IC50 at Cytochrome P450 1B1 [1] was 0.84 nM; on Cytochrome P450 1A1, 9.9 nM; at Cytochrome P450 1A2 it was greater than 1000 nM. In addition, the Ratio IC50 in the series filed under Homo sapiens [2] was 11.8; in the series filed under Homo sapiens [3], greater than 1190.

On to `COc1ccc(OC)c2c1c(OC)cc1c(=O)cc(-c3cncc(C(=O)O)c3)oc12`, for which the 50% inhibitory concentration (IC50) is 30.1 nM on Cytochrome P450 1B1 [1], 85.8 nM at Cytochrome P450 1A1 and greater than 1000 nM on Cytochrome P450 1A2. The values for the Ratio IC50 in the series filed under Homo sapiens [2] and in the series listed under Homo sapiens [3] were 2.9 and greater than 33.2, respectively.

Consider `COc1ccc(OC)c2c1c(OC)cc1c(=O)cc(-c3ccc(N)nc3)oc12`, for which the figures for the 50% inhibitory concentration (IC50) at Cytochrome P450 1B1 [1], at Cytochrome P450 1A1 and at Cytochrome P450 1A2 were 0.98 nM, 30.8 nM and 108 nM, respectively. In addition, the Ratio IC50 stood at 31.4 in the series listed under Homo sapiens [2] and 110 in the series listed under Homo sapiens [3]. Also, the solubility in series [5] is 311 µg/mL (≈ 822 µM).

Consider `COc1ccc(OC)c2c1c(OC)cc1c(=O)cc(-c3ccc4ccccc4n3)oc12`, for which the concentration for half-maximal inhibition (IC50) was 1 nM on Cytochrome P450 1B1 [1], 118 nM at Cytochrome P450 1A1 and greater than 1000 nM on Cytochrome P450 1A2. In addition, the Ratio IC50 in the series listed under Homo sapiens [2] was 118; in the series filed under Homo sapiens [3] it was greater than 1000.

As to `COc1ccc(OC)c2c1c(OC)cc1c(=O)cc(-c3cncc(C)c3)oc12`, the half-inhibitory concentration (IC50) turned out to be 1.3 nM at Cytochrome P450 1B1 [1], 6.9 nM at Cytochrome P450 1A1 and 161 nM at Cytochrome P450 1A2. The Ratio IC50 was 5.3 in the series listed under Homo sapiens [2] and 124 in the series filed under Homo sapiens [3]. Moreover, on Cytochrome P450 1B1 [4], the selectivity ratio came to 5.

Compound `O=c1cc(-c2ccccc2)oc2c1ccc1ccccc12` [ALPHA-NAPHTHOFLAVONE] yielded a solubility in series [5] of less than 5 µg/mL.

With `COc1ccc(OC)c2c1c(OC)cc1c(=O)cc(-c3ccnc(F)c3)oc12`, the results for the IC50 on Cytochrome P450 1B1 [1], on Cytochrome P450 1A1 and on Cytochrome P450 1A2 were 0.93 nM, 38.9 nM and 518 nM, respectively. In addition, the Ratio IC50 in the series filed under Homo sapiens [2] was 41.8; in the series filed under Homo sapiens [3] it was 557.

Regarding `COc1ccc(OC)c2c1c(OC)cc1c(=O)cc(-c3ccc4ncccc4c3)oc12`, the IC50 was 1.8 nM at Cytochrome P450 1B1 [1], 20.9 nM on Cytochrome P450 1A1 and greater than 1000 nM at Cytochrome P450 1A2. Moreover, the Ratio IC50 is 11.6 in the series listed under Homo sapiens [2] and greater than 556 in the series listed under Homo sapiens [3].

As for `COc1ccc(OC)c2c1c(OC)cc1c(=O)cc(-c3cncc(F)c3)oc12`, the half-maximal inhibitory concentration (IC50) came out at 0.98 nM at Cytochrome P450 1B1 [1], 17.7 nM on Cytochrome P450 1A1 and 141 nM on Cytochrome P450 1A2. The Ratio IC50 is 18.1 in the series filed under Homo sapiens [2] and 144 in the series listed under Homo sapiens [3]. For the same compound, the selectivity ratio at Cytochrome P450 1B1 [4] is 5.

With `COc1ccc(OC)c2c1c(OC)cc1c(=O)cc(-c3ccc4[nH]cnc4c3)oc12`, the IC50 was 15.6 nM on Cytochrome P450 1B1 [1], 42.4 nM at Cytochrome P450 1A1 and greater than 1000 nM at Cytochrome P450 1A2. Besides, the Ratio IC50 in the series listed under Homo sapiens [2] was 2.7; in the series listed under Homo sapiens [3], greater than 64.1.

In the case of `COc1ccc(OC)c2c1c(OC)cc1c(=O)cc(-c3ccc4cc[nH]c4c3)oc12`, the values for the 50% inhibitory concentration (IC50) at Cytochrome P450 1B1 [1], on Cytochrome P450 1A1 and on Cytochrome P450 1A2 were 0.95 nM, 142 nM and greater than 1000 nM, respectively. For the same compound, the Ratio IC50 is 149 in the series filed under Homo sapiens [2] and greater than 1050 in the series listed under Homo sapiens [3].

With `COc1ccc(OC)c2c1c(OC)cc1c(=O)cc(-c3cc(Cl)cc(N4CCN(C)CC4)c3)oc12`, the 50% inhibitory concentration (IC50) on Cytochrome P450 1B1 [1] is 519 nM; at Cytochrome P450 1A1 it was greater than 1000 nM; at Cytochrome P450 1A2 it was greater than 1000 nM. The Ratio IC50 in the series listed under Homo sapiens [2] and in the series listed under Homo sapiens [3] was greater than 1.9 each time.

For the compound `COc1ccc(OC)c2c1c(OC)cc1c(=O)cc(-c3ccccn3)oc12`, the 50% inhibitory concentration (IC50) at Cytochrome P450 1B1 [1] is 0.6 nM; at Cytochrome P450 1A1, 5.4 nM; at Cytochrome P450 1A2, 108 nM. For the same compound, the values for the Ratio IC50 in the series listed under Homo sapiens [2] and in the series filed under Homo sapiens [3] were 9 and 179, respectively.

Consider `COc1ccc(OC)c2c1c(OC)cc1c(=O)cc(-c3cccc(Cl)n3)oc12`, for which the half-inhibitory concentration (IC50) was determined as 0.3 nM on Cytochrome P450 1B1 [1], 5.7 nM on Cytochrome P450 1A1 and 349 nM at Cytochrome P450 1A2. For the same compound, the Ratio IC50 in the series filed under Homo sapiens [2] was 19; in the series filed under Homo sapiens [3], 1160.

Regarding `COc1ccc(OC)c2c1c(OC)cc1c(=O)cc(-c3ccc(F)cn3)oc12`, the IC50 at Cytochrome P450 1B1 [1] was 0.07 nM; on Cytochrome P450 1A1, 16.8 nM; at Cytochrome P450 1A2 it was greater than 1000 nM. Besides, the Ratio IC50 in the series filed under Homo sapiens [2] was 240; in the series listed under Homo sapiens [3], greater than 14300. Further, the solubility in series [5] was less than 5 µg/mL. Moreover, the selectivity ratio on Cytochrome P450 1B1 [4] is 84.

With `COc1ccc(OC)c2c1c(OC)cc1c(=O)cc(-c3cscn3)oc12`, the IC50 at Cytochrome P450 1B1 [1] came out at 2.6 nM; at Cytochrome P450 1A1 it was 3.1 nM; at Cytochrome P450 1A2, 29.2 nM. In addition, the Ratio IC50 stood at 1.2 in the series listed under Homo sapiens [2] and 11.2 in the series filed under Homo sapiens [3].

Regarding `COc1ccc(OC)c2c1c(OC)cc1c(=O)cc(-c3c[nH]c4ccccc34)oc12`, the concentration for half-maximal inhibition (IC50) at Cytochrome P450 1B1 [1] was 4.1 nM; on Cytochrome P450 1A1, 16.5 nM; at Cytochrome P450 1A2, greater than 1000 nM. Moreover, the Ratio IC50 in the series filed under Homo sapiens [2] is 4; in the series listed under Homo sapiens [3] it was greater than 244.

For `COc1ccc(OC)c2c1c(OC)cc1c(=O)cc(-c3cncc(O)c3)oc12`, the IC50 at Cytochrome P450 1B1 [1] is 10.3 nM; on Cytochrome P450 1A1 it was 80.9 nM; at Cytochrome P450 1A2, greater than 1000 nM. In addition, the Ratio IC50 is 7.9 in the series listed under Homo sapiens [2] and greater than 97.1 in the series filed under Homo sapiens [3].

A word on the IC50: it is the concentration that inhibits the measured activity by half. A word on the solubility: it is how much of the substance goes into solution per volume.
